Measurements from ChEMBL document CHEMBL1142086, “Flavonoid dimers as bivalent modulators for pentamidine and sodium stiboglucanate resistance in leishmania” (Antimicrob Agents Chemother, 2007).
Calls of active or inactive are those of the source. Unless noted, the calls are words filed in the database; no cut-off is given here.

Columns and labels:
[1] = system: Leishmania enriettii; assay: Cytotoxicity against pentamidine-resistant Leishmania enriettii LePentR50 by MTS assay; type: organism-based
How it was run: (§1)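 Promastigotes in Schneider's Drosophila medium (pH 6.9) with 10% heat-inactivated FCS, 4 mM glutamine and gentamicin at 27°C. Seeded at 10^5 cells/well, exposed to a range of modulator concentrations (up to 200 μM) for 72 h at 27°C. MTS/PMS added, 4 h colour development, OD 490 nm. Survival expressed relative to untreated wells; ≥2 independent experiments in triplicate.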

[2] = system: Leishmania donovani; assay: Cytotoxicity against wild-type Leishmania donovani LdAG83 by MTS assay; type: organism-based; settings: AG83; how it was run: as §1
[3] = system: Leishmania donovani; assay: Cytotoxicity against SSG-resistant Leishmania donovani Ld39 by MTS assay; type: organism-based; how it was run: as §1
[4] = Effect on modulating pentamidine-resistance of Leishmania enriettii LePentR50 assessed as decrease in survival after 72 hrs by MTS; type: functional
How it was run: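 LePentR50 promastigotes seeded at 10^5 cells/well, exposed 72 h at 27°C to graded modulator alone or with 60 μg/ml pentamidine. MTS survival as percentage of untreated. […] Triplicates, three repeats.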

[5] = Resistance reversal as >50% reduction in SSG IC50 in wild-type Leishmania donovani LdAG83 by MTS assay; type: functional
How it was run: (§2)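 Promastigotes seeded at 10^5 cells/well and incubated 72 h at 27°C with serial concentrations of SSG (L. donovani) or pentamidine (L. enriettii LePentR50), each with 6 μM modulator or DMSO solvent control. Survival read by MTS/PMS at 490 nm after 4 h. […] Triplicates per concentration.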

[6] = Effect on modulating SSG-resistance of Leishmania donovani Ld39 promastigotes assessed as reversal of resistance at 6 uM after 72 hrs by MTS; type: functional
How it was run: (§3)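 Ld39 or LdAG83 promastigotes seeded at 10^5 cells/well with serial SSG dilutions plus modulator (0, 1, 2, 4, 6 μM) for 72 h at 27°C. SSG concentrations differ between the two strains. Percentage survivors by MTS. Triplicate points, three separate experiments.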

[7] = Resistance reversal as >50% reduction in SSG IC50 in drug-resistant Leishmania donovani Ld2001 by MTS assay; type: functional; how it was run: as §2
[8] = Resistance reversal as >50% reduction in pentamidine IC50 in drug-resistant Leishmania enriettii LePentR50 by MTS assay; type: functional; how it was run: as §2
[9] = Resistance reversal as >50% reduction in SSG IC50 in drug-resistant Leishmania donovani Ld39 by MTS assay; type: functional; how it was run: as §2
[10] = Resistance reversal as >50% reduction in pentamidine IC50 in Leishmania enriettii LeV160 overexpressing LeMDR1 by MTS assay; type: functional
How it was run: (§4)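 L. enriettii promastigotes are wild type, LeMDR1−/− (no drug in culture) or LeV160 (maintained in 160 μg/ml vinblastine). Seeded at 10^5 cells/well with graded pentamidine plus 6 μM modulator for 72 h at 27°C. MTS read-out at 490 nm gives the pentamidine IC50. Three independent experiments in triplicate.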

[11] = Resistance reversal as >50% reduction in pentamidine IC50 in Leishmania enriettii LeMDR1-/- by MTS assay; type: functional; how it was run: as §4
[12] = system: Leishmania donovani; assay: Increase of SSG accumulation in drug-resistant Leishmania donovani Ld2001 at 60 uM relative to LdAG83 cells; type: functional, organism-based
How it was run: (§5)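 Axenic amastigotes made by shifting 4-day promastigotes into supplemented M199 at 37°C for 24 h. 1 ml (2 × 10^8 cells/ml) incubated with 0.05 mM SSG plus modulator (0, 30, 60 μM) for 3 h at 37°C. After PBS washes, cells digested in nitric acid. Total Sb measured by ICP-MS (m/z 121/123, In internal standard), in nmol/mg protein. Expressed as % of LdAG83; triplicates, two experiments.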

[13] = system: Leishmania donovani; assay: Cytotoxicity against wild-type Leishmania donovani at 60 uM after 3 hrs; type: organism-based; settings: in vitro
[14] = system: Leishmania donovani; assay: Increase of SSG accumulation in drug-resistant Leishmania donovani Ld39 at 30 uM relative to LdAG83 cells; type: functional, organism-based; how it was run: as §5
[15] = system: Leishmania enriettii; assay: Increase of pentamidine accumulation in drug-resistant Leishmania enriettii LePentR50 promastigotes at 15 uM after 3 hrs; type: functional, organism-based
How it was run: (§6)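 4-day-old LePentR50 promastigotes (2 × 10^8 cells/ml, 1 ml) incubated with 0.84 mM pentamidine plus modulator (0, 15, 30, 60 μM) for 3 h at 27°C in the dark. Cells washed with cold PBS and lysed in 75% acetonitrile by freeze-thaw. Pentamidine quantified by ion-pair C18 HPLC at 265 nm against a standard curve and expressed per mg protein. Triplicates, repeated twice.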

[16] = system: Leishmania donovani; assay: Increase of SSG accumulation in drug-resistant Leishmania donovani Ld39 at 60 uM relative to LdAG83 cells; type: functional, organism-based; how it was run: as §5
[17] = system: Leishmania donovani; assay: Increase of SSG accumulation in drug-resistant Leishmania donovani Ld2001 at 30 uM relative to LdAG83 cells; type: functional, organism-based; how it was run: as §5
[18] = Effect on modulating drug-resistance of wild type SSG-sensitive Leishmania donovani LdAG83 promastigotes assessed as reversal of resistance at 6 uM after 72 hrs by MTS; type: functional; how it was run: as §3
[19] = system: Leishmania enriettii; assay: Increase of pentamidine accumulation in drug-resistant Leishmania enriettii LePentR50 promastigotes at 30 uM after 3 hrs; type: functional, organism-based; how it was run: as §6
[20] = Resistance reversal as >50% reduction in pentamidine IC50 in wild-type Leishmania enriettii by MTS assay; type: functional; how it was run: as §4
[21] = system: Leishmania enriettii; assay: Cytotoxicity against drug-resistant Leishmania enriettii LePentR50 at 60 uM after 3 hrs; type: organism-based; settings: in vitro
[22] = Toxicity against pentamidine-resistance Leishmania enriettii LePentR50 upto 6 uM
[23] = system: Leishmania enriettii; assay: Increase of pentamidine accumulation in drug-resistant Leishmania enriettii LePentR50 promastigotes at 60 uM after 3 hrs; type: functional, organism-based; how it was run: as §6

O=c1cc(-c2ccc(OCCOCCOCCO)cc2)oc2cc(O)cc(O)c12
IC50 [1]: > 200 µM
IC50 [2]: > 200 µM
IC50 [3]: > 200 µM

O=c1cc(-c2ccc(OCCOCCOCCOCCOCCOCCOCCOCCOCCOCCOCCOCCOCCOc3ccc(-c4cc(=O)c5c(O)cc(O)cc5o4)cc3)cc2)oc2cc(O)cc(O)c12
IC50 [2]: 50 µM
IC50 [3]: 60 µM

O=c1cc(-c2ccc(OCCOCCOCCOCCOCCOCCOCCOCCOCCOCCOc3ccc(-c4cc(=O)c5c(O)cc(O)cc5o4)cc3)cc2)oc2cc(O)cc(O)c12
IC50 [2]: > 200 µM
IC50 [3]: > 200 µM

O=c1cc(-c2ccc(OCCOc3ccc(-c4cc(=O)c5c(O)cc(O)cc5o4)cc3)cc2)oc2cc(O)cc(O)c12
IC50 [2]: 95 µM

O=c1cc(-c2ccc(O)cc2)oc2cc(O)cc(O)c12 [APIGENIN]
IC50 [1]: 55 µM
IC50 [2]: 32 µM
IC50 [3]: 43 µM

O=c1cc(-c2ccc(OCCOCCOCCOCCOCCOc3ccc(-c4cc(=O)c5c(O)cc(O)cc5o4)cc3)cc2)oc2cc(O)cc(O)c12
IC50 [1]: 70 µM
IC50 [2]: 30 µM
IC50 [3]: 42 µM

O=c1cc(-c2ccc(OCCOCCOCCOCCOCCOCCOCCOCCOc3ccc(-c4cc(=O)c5c(O)cc(O)cc5o4)cc3)cc2)oc2cc(O)cc(O)c12
IC50 [2]: 12 µM
IC50 [3]: 14 µM

O=c1cc(-c2ccc(OCCOCCOCCOCCOCCOCCOc3ccc(-c4cc(=O)c5c(O)cc(O)cc5o4)cc3)cc2)oc2cc(O)cc(O)c12
IC50 [1]: 40 µM
IC50 [2]: 11 µM
IC50 [3]: 13 µM

O=c1cc(-c2ccc(OCCOCCOCCOc3ccc(-c4cc(=O)c5c(O)cc(O)cc5o4)cc3)cc2)oc2cc(O)cc(O)c12
EC50 [4]: 1.85 µM
Resistance reversal [5]: inactive
Resistance reversal [6]: Dose-dependent effect
Resistance reversal [7]: Active
Resistance reversal [8]: Active
IC50 [2]: 8 µM
Resistance reversal [9]: Active
IC50 [3]: 11 µM
Resistance reversal [10]: Active
Resistance reversal [11]: Active

O=c1cc(-c2ccc(OCCOCCOCCOCCOCCOCCOCCOCCOCCOc3ccc(-c4cc(=O)c5c(O)cc(O)cc5o4)cc3)cc2)oc2cc(O)cc(O)c12
IC50 [2]: 10 µM
IC50 [3]: 14 µM

O=c1cc(-c2ccc(OCCOCCOCCOCCOc3ccc(-c4cc(=O)c5c(O)cc(O)cc5o4)cc3)cc2)oc2cc(O)cc(O)c12
EC50 [4]: 0.94 µM
Drug uptake [12]: 69%
Resistance reversal [5]: inactive
Resistance reversal [6]: Dose-dependent effect
IC50 [1]: > 200 µM
Activity [13]: Not Active
Resistance reversal [7]: Active
Resistance reversal [8]: Active
IC50 [2]: 7 µM
Drug uptake [14]: 74%
Drug uptake [15]: 2.95 µM
Drug uptake [16]: 90%
Drug uptake [17]: 83%
Resistance reversal [18]: inactive
Drug uptake [19]: 4.69 µM
Resistance reversal [9]: Active
Resistance reversal [20]: Active
Activity [21]: Not Active
IC50 [3]: 10 µM
Resistance reversal [10]: Active
Resistance reversal [11]: Active
Toxicity [22]: Not Toxic
Drug uptake [23]: 26.6 µM
